Calb biofilm kill: clotrimazole potentiators killing C. albicans biofilm, primary screen, 4-compound mixtures. C. albicans biofilm persisters + clotrimazole, fluorescence viability; primary screen in compound mixtures of four per well. inhibition, % at 7.6 µM. actives 0.02% (n = 120,000);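 active means inhibition above 30.3% in the primary screen of four-compound pools, then above 30% when the compound was retested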;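 further: compounds exposed to preformed 24 h biofilms for 48 h; 0% = untreated biofilm control and 100% = clotrimazole plus chlorhexidine kill blank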
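Test system: C. albicans CAF4-2 wild-type biofilms; buffer or medium: RPMI/MOPS medium, pH 7.0; schedule: 24 h biofilm formation, then 48 h compound exposure, 37 °C; detection: Alamar Blue fluorescence; measure: percent inhibition of biofilm viability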
ROMK mod: ROMK potassium channel modulators, primary screen, cell-based, thallium flux, MLSMR library; ATP-sensitive inward rectifier potassium channel 1 (Homo sapiens), P48048; Tet-inducible ROMK, thallium flux fluorescence; actives lie on both sides; B-score at 10 µM; actives 2% (n = 130,000); AID 1918, 2009;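 active means signal ratio slope over the read window, or its plate-corrected B-score, at least 3 SD from the plate mean, either direction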;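 further: B-score of the F/F0 ratio slope over 7 to 12 s after thallium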
Target sequence (P48048 whole entry, looked up): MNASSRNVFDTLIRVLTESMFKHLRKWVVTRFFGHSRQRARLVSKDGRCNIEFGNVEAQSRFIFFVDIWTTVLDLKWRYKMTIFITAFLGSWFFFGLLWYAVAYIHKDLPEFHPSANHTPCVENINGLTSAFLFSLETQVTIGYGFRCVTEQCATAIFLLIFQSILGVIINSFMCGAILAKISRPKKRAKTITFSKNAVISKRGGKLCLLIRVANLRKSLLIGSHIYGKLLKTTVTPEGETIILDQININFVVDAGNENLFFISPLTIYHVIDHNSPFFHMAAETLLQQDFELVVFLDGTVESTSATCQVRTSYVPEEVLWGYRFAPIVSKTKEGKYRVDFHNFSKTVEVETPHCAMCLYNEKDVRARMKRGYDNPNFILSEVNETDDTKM
* hit, by the source's call; nt = no result shown. This excerpt belongs to a sample that is enriched for hits.

SMILES	Calb biofilm kill	ROMK mod
Cc1ccc(S(=O)(=O)Nc2ccc(-c3nc4ccc(C)cc4s3)cc2)cc1	12.8	nt
COc1ccccc1Oc1ccccc1[N+](=O)[O-]	5.2	nt
O=C(OCn1ncc(Br)c(Br)c1=O)c1c(F)cccc1F	nt	-4.19*
Cn1c(O)c(N=Nc2nc(-c3ccccc3)cs2)c2ccccc21	7.3	2.77*
CCCCCc1ccc(C(=O)CCCC)c(=S)[nH]1	19.9	3.84*
COC(=O)Cn1cc(/C=N/NC(=O)COc2cccc3cccnc23)c2ccccc21	7.2	nt
C=CCn1c(=S)[nH]c2sc3c(c2c1=O)CCC3	9.0	3.24*
Cc1ccc2nc(-c3ccccc3)c(-c3ccccc3)nc2c1	16.1	0.107
COc1ccc(-c2ncncc2-c2csc(C)n2)c(O)c1OC	nt	1.45
O=C1CC(Sc2ccc(Cl)cc2)C(=O)N1c1ccc2c(c1)OCCO2 (stereo unspecified)	0.9	nt
CC(C)c1c(O)cc(-c2ccncc2)n(-c2ccc(Cl)cc2)c1=O	12.8	nt
COc1ccc(OC)c(C2C3CN(C(C)C)CC=C3C(C#N)=C(N)C2(C#N)C#N)c1 (stereo unspecified)	nt	-0.961
S=c1nc(C2CCCCC2)[nH]c2ccccc12	4.0	3.07*
Cc1ccc(C(C)C)c(OCC(=O)OCc2c(C)noc2C)c1	nt	-0.293
O=C(C1CC1)N1CCC(c2nc(-c3ccc(S(=O)(=O)N4CCCC4)cc3)no2)CC1	nt	-0.3
CCc1noc(C)c1C(=O)N1CCCC(C(=O)c2cc(F)ccc2OC)C1 (stereo unspecified)	13.3	nt
Cc1ccc(NC(=O)COC(=O)c2ccc3c(c2)OCCO3)cc1S(=O)(=O)N1CCOCC1	12.4	-0.279
CCc1cc2c(=O)n(CCC(C)C)c(=S)[nH]c2s1	8.0	9.73*
CCCN(CCC)CCCNS(=O)(=O)c1cc(Br)cc2c1N(C(C)=O)CC2	nt	-0.252
CCCCOc1ccc(C2(C(=O)O)CCCC2)cc1	nt	0.113
Nc1c(C(=O)NCCc2ccccc2)nnn1Cc1ccc(Br)cc1F	14.5	nt
COC(=O)c1cc(NC(=O)c2cccc(Cl)c2)c(=O)oc1/C=C/Nc1cc(C)cc(C)c1	9.3	-5.85*
OC(CNCCc1ccccc1)COc1ccc(OCC(O)CNCCc2ccccc2)cc1 (stereo unspecified)	2.7	nt
CN1/C(=C\C(=O)CN2C(=O)NC3(CCCCCC3)C2=O)C(C)(C)c2ccccc21	nt	-2.82*
CN1CC=C2C(C#N)=C(N)C(C#N)(C#N)[C@H](c3ccoc3)[C@H]2C1	nt	-2.8*
SMILES	Calb biofilm kill	ROMK mod
OCCNc1ncnc2c1c(-c1ccccc1)c(-c1ccccc1)n2Cc1ccco1	nt	-0.996
CC(C)(CSc1ccccn1)NS(=O)(=O)c1ccc(Cl)cc1	8.6	-0.539
CCCOC(=O)c1ccc(NC(=O)CCOc2ccccc2)cc1	nt	-0.109
CC1(C)CC(=O)c2c(-c3cccs3)n[nH]c2C1	nt	0.673
Cc1ccc(C2C3CN(C(C)C)CC=C3C(C#N)=C(N)C2(C#N)C#N)cc1 (stereo unspecified)	nt	-4.26*
Cc1cc(C)c(C(=O)C[n+]2cccc(C(N)=O)c2)c(C)c1	9.8	nt
O=C(N/C(=C\c1ccc(-c2ccccc2)o1)C(=O)N1CCOCC1)c1ccccc1	31.1	-2.99*
CCC(C)(C)NC(=O)CCCSc1nc2ccccc2s1	10.9	0.269
CC(Oc1ccc(Br)cc1)c1nc2c3ccccc3nc(=S)n2[nH]1 (stereo unspecified)	5.2	2.91*
O=C(OCc1ccccc1)C1=NNC2C(=O)N(c3ccccc3)C(=O)C12 (stereo unspecified)	21.8	nt
Cc1ccc(CN2CCN(/N=C/c3cc(Br)cc(Br)c3O)CC2)cc1	4.5	0.43
O=C(CN(Cc1cccs1)C(=O)c1csnn1)NC1CCCC1	3.8	nt
Cc1cc(/C=C2\SC(=S)NC2=O)c(C)n1-c1ccccc1	24.2	nt
C=CCCc1ccc(C#N)c(SCc2c(C(=O)OCC)c3cc(OC(C)=O)c(Br)cc3n2C)n1	12.2	nt
CSC1=NC2(CC(c3ccccc3)Oc3cc(O)ccc32)CC(C)(C)N1 (stereo unspecified)	9.2	-3.98*
CC1=C(C)CC(C(=O)NCc2ccc3c(c2)OCO3)C(C(=O)O)C1 (stereo unspecified)	nt	-0.237
CCOC(=O)c1c(CSc2nc(C)cc(C)c2C#N)n(C)c2cc(Br)c(OC(C)=O)cc12	18.3	nt
CC(=O)c1c(N)[nH]c(-c2ccccc2)nc1=S	nt	4.42*
O=C(CSc1ncnc2c1oc1ccccc12)NCc1ccco1	6.4	nt
Cc1cc(/C=C2\SC(=S)NC2=O)c(C)n1-c1ccc(O)cc1	18.5	-4.4*
CN(C)c1ccc(/C=N/NC(=O)c2ccccc2)cc1	7.0	0.715
CCOC(=O)CCCCC(=O)c1[nH]c(=O)[nH]c1CSc1nnc2c3cc(Br)ccc3n(C)c2n1	8.9	0.798
Cc1[nH]c(-c2ccccn2)nc(=S)c1Cl	11.4	3.54*
COc1cc2oc3ccccc3c2cc1N(CC(=O)N1CCCCC1)S(=O)(=O)c1ccc(C)cc1	nt	-4.89*
Cc1cccc(NCc2nc3ccccc3n2Cc2ccccc2)c1	nt	-0.24
O=S(=O)(c1ccc(-c2cc(C(F)(F)F)on2)s1)N1CCCC1	7.5	nt
CC(=O)Nc1ccc(NC(=O)[C@@H]2CCCC[C@@H]2C(=O)O)cc1	8.0	-0.263

Bioassay records as filed in PubChem BioAssay.
